# EphB4 ephrin blk – blocks human EphB4 binding to ephrin-B2; P54760; EphB4 LBD / TNYL-RAW-Alexa532 peptide, fluorescence polarization; inhibition, % at 7 µM; 0.15% of 97,000 active; AID 720;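 active = inhibition above the screen-wide mean inhibition plus 3 SD, cut at about 15% in these data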;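 note: 0% = DMSO wells and 100% = excess unlabeled TNYL-RAW peptide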
# PLK1 kinase inh – inhibitors of human PLK1 kinase; recombinant PLK1 kinase, TR-FRET peptide phosphorylation; inhibition, % at 10 µM; AID 619; 0.53% of 97,000 active; P53350;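 active = inhibition of 50% or more in the single-concentration screen; inactive = inhibition below 50%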;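 note: 0% = DMSO max control and 100% = H-89 dihydrochloride min control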
# HIV Rev-RRE inh – disrupts HIV-1 Rev binding to RRE RNA | Rev peptide-RRE RNA binding, FRET | inhibition, % at 8 µM | AID 704 | 0.79% of 97,000 active;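 active = inhibition above the screen-wide mean plus 3 SD, cut at about 35% in these data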;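 note: 0% = median DMSO wells and 100% = median Neomycin B control wells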
#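 System: Cy5-labelled duplex RRE RNA binding fluorescein-labelled HIV Rev peptide; Signal: fluorescein-to-Cy5 FRET, 480 nm excitation; Also added: labelled Rev peptide; Compound: one concentration, 8 µM nominal; Buffer or medium: HEPES pH 7.5 salt buffer with EDTA; Read-out: % inhibition of FRET ratio versus controls; Schedule: 5 min preincubation and 15 min binding, 25 °C.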
# FAK inh – inhibitors of human focal adhesion kinase; Q05397; biochemical FAK kinase activity assay; inhibition, %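 (tested at 7 µM)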; 0.84% of 97,000 active; AID 727; in the data active = inhibition above about 19%;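 note: 0% = DMSO and 100% = reference compound high control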
# Target sequence (Q05397 whole entry, looked up): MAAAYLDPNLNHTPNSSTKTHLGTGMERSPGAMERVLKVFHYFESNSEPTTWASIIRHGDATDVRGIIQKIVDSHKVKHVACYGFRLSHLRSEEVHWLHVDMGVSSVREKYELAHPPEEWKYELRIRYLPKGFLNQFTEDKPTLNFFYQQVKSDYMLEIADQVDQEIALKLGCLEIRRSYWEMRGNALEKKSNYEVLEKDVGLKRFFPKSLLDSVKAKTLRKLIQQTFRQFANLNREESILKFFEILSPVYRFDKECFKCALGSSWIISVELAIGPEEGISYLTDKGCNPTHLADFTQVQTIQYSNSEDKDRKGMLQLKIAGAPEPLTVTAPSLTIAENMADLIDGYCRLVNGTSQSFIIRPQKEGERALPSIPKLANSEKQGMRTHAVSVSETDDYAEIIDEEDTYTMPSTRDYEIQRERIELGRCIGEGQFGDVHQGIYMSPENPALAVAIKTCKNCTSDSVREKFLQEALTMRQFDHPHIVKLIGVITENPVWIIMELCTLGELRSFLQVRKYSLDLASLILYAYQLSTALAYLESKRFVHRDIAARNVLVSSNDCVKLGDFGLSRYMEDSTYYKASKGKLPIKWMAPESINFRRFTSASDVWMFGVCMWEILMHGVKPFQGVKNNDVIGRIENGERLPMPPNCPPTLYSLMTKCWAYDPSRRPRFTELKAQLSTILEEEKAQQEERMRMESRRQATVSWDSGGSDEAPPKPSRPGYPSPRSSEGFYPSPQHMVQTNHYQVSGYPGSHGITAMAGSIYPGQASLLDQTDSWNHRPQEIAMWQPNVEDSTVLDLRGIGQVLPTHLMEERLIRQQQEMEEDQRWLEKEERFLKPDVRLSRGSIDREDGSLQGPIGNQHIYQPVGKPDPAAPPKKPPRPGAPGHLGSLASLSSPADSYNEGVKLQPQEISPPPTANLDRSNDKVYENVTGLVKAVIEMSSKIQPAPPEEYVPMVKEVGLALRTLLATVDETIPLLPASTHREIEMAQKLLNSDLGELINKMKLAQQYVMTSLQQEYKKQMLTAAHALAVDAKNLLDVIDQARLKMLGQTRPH
# Plk1 PBD FP – inhibitors of human Plk1 polo box domain binding; Plk1 PBD phosphopeptide binding, fluorescence polarization; inhibition, %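 (tested at about 20 µM)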; 0.13% of 97,000 active; AID 693; in the data active = inhibition above about 34%, passing the limit was not always enough
# Cav32 inh – blocks human Cav3.2 T-type calcium channel. O95180. Cav3.2-expressing cells, Fluo-4 calcium fluorescence FDSS; stronger effect = lower value. B-score at 10 µM. 4% of 100,000 active. AID 449739;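 active = single-dose well whose peak fluorescence ratio is a statistical outlier from its plate by either plate-standardised score or position-corrected B-score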
# Numbers without * were called inactive; . = not tested or not shown; [ ] = another dose, or the depositor's remark. An excerpt weighted towards active compounds, which were near 5.3% of everything screened.
SMILES,EphB4 ephrin blk,PLK1 kinase inh,HIV Rev-RRE inh,FAK inh,Plk1 PBD FP,Cav32 inh
COc1ccc(C(=O)C/C(=C\C(=O)c2ccc(C)cc2)c2ccccc2)cc1,-6,-30,17,2,-1,-4.2*
CC(C)(C)n1nnnc1C(c1cccc(C#N)c1)N1CCCc2ccccc21 (centres undefined),-6,-12,12,8,-17,-1.9
CCOC(=O)c1[nH]c(Cc2[nH]c(C(=O)OCC)c(C)c2CCC(=O)OC)c(CCC(=O)OC)c1C,4,-8,10,-2,-9,-8.4*
CCOC(=O)C1=C(C)N=c2s/c(=C\c3cccn3C)c(=O)n2C1c1cccc(OC)c1OC (centres undefined),5,-15,88*[fluorescence artefact?],6,-74,0.19
Cc1c(C(=O)NCCCN2CCCC2=O)oc2ccc(S(=O)(=O)N3CCOCC3)cc12,.,.,.,.,.,0.91
CCOC(=O)C1C(=O)Oc2ccc3ccccc3c2C1C1CCOC1=O (centres undefined),-1,63*,2,1,11,-0.012
O=c1[nH]cnc2nc(-c3ccccc3)c(-c3ccccc3)nc12,-3,-15,2,6,23,1.7
O=C(c1cc(-c2cccs2)nc2ccccc12)N1CCN(S(=O)(=O)c2ccccc2)CC1,4,-8,13,-1,23,-4.3*
Cc1nc2ccc(Br)cn2c(=O)c1Cl,-1,4,5,2,-7,.
CCOC(=O)/C=C1\SCC(=O)N1CC(O)CN1C(=O)CS/C1=C\C(=O)OCC,-4,-7,-1,-1,-43,1.3
C/C(Cl)=C\Cn1c(N2CCCC2)nc2c1c(=O)[nH]c(=O)n2C,2,2,6,1,-6,3.5*
CCN1CCN(CCNC(=O)CS(=O)(=O)Cc2nc(-c3ccc(C)cc3)oc2C)CC1,1,65*,1,-3,-9,0.24
COC(=O)c1ccc(Oc2nc(N3CCCCC3)nc(N3CCOCC3)n2)cc1,5,3,8,2,9,-4.3*
CC(C)NC(C(=O)Nc1cc(Cl)cc(Cl)c1)c1ccccc1 (centres undefined),0,-7,13,2,11,-4.6*
C#Cc1ccc([C@H]2C=C(C(=O)O)O[C@@H](OCCCCO)C2)cc1,.,.,.,.,.,-0.35
CCOc1cc(S(=O)(=O)Nc2ccc(CC)cc2)ccc1Cl,-9,-5,21,7,1,-2.9
O=C1CCC(C(=O)OCC(=O)N2N=C3/C(=C/c4ccccc4)CCCC3C2c2ccccc2)N1 (centres undefined),-1,-11,2,4,22,-2.2
Cc1oc(-c2ccc(Cl)cc2)nc1CN1CCC(C(=O)NCCCN2CCOCC2)CC1,8,-14,4,-2,-18,0.74
Cc1coc(C)c1C(=O)CC1(O)C(=O)N(Cc2ccccc2)c2ccccc21 (centres undefined),8,-3,12,-1,-8,-4.6*
Cc1ccc(-c2[nH]nc(N)c2N=Nc2cccc(Cl)c2C)cc1,-4,-6,17,3,8,0.6
O=S(=O)(NCCc1csc(-c2ccccc2)n1)c1ccc2c(c1)OCCO2,2,-8,9,0,10,-6.2*
O=C(O/N=C1/CCSc2ccccc21)c1ccc(F)cc1,0,-7,2,10,18,-4.7*
CC1CC(C)CN(C(=O)c2ccccc2Nc2ccc(SC(F)F)cc2)C1 (centres undefined),-8,-11,8,5,-20,-4.2*
CC(C)CC(/C(O)=C(\C#N)c1nc2ccccc2[nH]1)N1C(=O)c2ccccc2C1=O (centres undefined),0,-5,1,-12,0,-6.6*
Cc1nnc(SCC(=O)NC2CCCCC2)n(N)c1=O,-5,-9,0,0,36,-0.43
SMILES,EphB4 ephrin blk,PLK1 kinase inh,HIV Rev-RRE inh,FAK inh,Plk1 PBD FP,Cav32 inh
Cc1ccc(O)c(-c2cc(C(F)(F)F)[nH]n2)c1,1,-4,3,2,-8,-0.047
Cc1ccc(C(=O)CN2/C(=C(\O)c3ccccc3)C(=O)c3ccccc3S2(=O)=O)c(C)c1,2,-21,12,1,-12,-5.9*
N#Cc1ccc(Oc2ccc(/C=N/O)cn2)cc1,3,-11,6,-2,-1,0.35
O=C(Nc1ccccc1)c1ccc(Cn2cc(C(F)(F)F)ccc2=O)cc1,-2,-6,4,2,-14,-0.088
Cc1cc2ncn(C(=O)c3ccc4c(c3)OCO4)c2cc1C,-3,2,10,2,-22,0.62
O=S(=O)(Nc1ccccc1N1CCCCC1)c1ccc(Cl)s1,-4,-6,5,0,21,0.05
COc1ccc(C2=NOC(C)(c3nnc(-c4ccc(Cl)cc4)o3)C2)cc1 (centres undefined),.,.,.,.,.,-0.42
COC(=O)[C@@]1(Cc2ccc(OC)cc2)[C@H]2c3cc(C(=O)N4CCCC4)n(C[C@H](O)CO)c3C[C@H]2CN1C(=O)c1ccccc1,.,.,.,.,.,1.3
CCOc1cc(C(=S)N2CCC(O)CC2)ccc1OS(=O)(=O)c1ccc(Br)cc1,10,-13,7,-1,-18,-4.9*
c1ccc(COn2nnc3ccccc32)c(COn2nnc3ccccc32)c1,3,-11,10,1,-10,-4.8*
Cn1cccc1Cc1nnc(SCC(=O)Nc2ccc3c(c2)OCO3)n1-c1ccc(F)cc1,.,.,.,.,.,-8.5*
CCC(C(=O)N1CCN(c2cccc(Cl)c2)CC1)c1ccccc1 (centres undefined),-14,-1,5,-2,12,-5.3*
Cc1cc(C)c2c(CC(=O)N(CCC#N)Cc3cccnc3)coc2c1,-12,-3,0,0,23,.
CC1(C)CC(=O)C(C(c2ccncc2)C2C(=O)CC(C)(C)CC2=O)C(=O)C1,-6,4,3,-2,-16,1.2
CCCn1c(=S)[nH]c2cc(C(=O)N3CCCC(C(=O)OCC)C3)ccc2c1=O (centres undefined),3,7,0,-1,-14,-2.9
CCc1ccc(-c2nc(CN3CCC(C(=O)N4CCN(c5ccccn5)CC4)CC3)c(C)o2)cc1,6,-9,5,0,-16,.
COc1ccc(CCc2cc(OC)cc(=O)o2)cc1,.,.,.,.,.,0.56
COc1ccc(/C=N/NC(=O)C2c3ccccc3Oc3ccccc32)c(OC)c1,-5,-8,1,0,22,.
Clc1ccc(CSc2nnc(Cn3cnc4ccccc43)o2)cc1,0,-5,7,3,23,-4.7*
COc1ccc(C(=O)N2CCN(c3nc4cc(C)ccc4cc3C#N)CC2)c(OC)c1,2,-10,7,1,-8,-0.54
CCOc1cccc2cc(-c3cn4cc(C)ccc4n3)c(=O)oc12,-4,-4,-3,3,9,0.47

# Screening results deposited in PubChem BioAssay by several laboratories.
